Data set [1] addresses Serine/threonine-protein kinase PknG (Mycobacterium tuberculosis) (UniProt P9WI73). Description: Inhibition of full length Mycobacterium tuberculosis protein kinase G at 40 uM using GarA as substrate in presence of ATP relative to control. In a few lines: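 End-point assay with full-length PknG 1 μM, GarA 25 μM and ATP 2 μM, in 25 mM Tris-HCl pH 7.4, 2 mM MnCl2 and 1–2% DMSO. Reactions ran 60 min at 37 °C, after which remaining ATP was read by Kinase-Glo Plus luminescence. Inhibition was referenced to no-compound (DMSO) and no-GarA controls. Duplicates.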

The test system of data set [2] is Mycobacterium tuberculosis. The experiment in a line: Antimycobacterial activity against Mycobacterium tuberculosis H37Rv infected in human THP-1 cells assessed as reduction in intracellular survival at 1 to 10 uM measured after 24 to 48 hrs. Format: functional, organism-based. The note with it: dose 1-10 µM, time 24-48 hrs. In a few lines:
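THP-1 monocytes were differentiated with 10 ng/mL PMA for 48 h and infected with Mtb H37Rv (MOI 10) for 2 h. Cells were washed and cultured without penicillin–streptomycin with compound at 1 and 10 μM for 24 and 48 h. Lysis was in 0.05% Triton X-100; serial dilutions were plated in quadruplicate on 7H10 OADC. CFU were counted after 3 weeks. Welch's ANOVA with Dunnett T3.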

Data set [3] has as its target T1, Serine/threonine-protein kinase PknG (Mycobacterium tuberculosis, UniProt P9WI73). Description: Inhibition of full length Mycobacterium tuberculosis protein kinase G using His-tagged GarA as substrate in presence of [gamma32P] ATP measured after 12 to 24 hrs by radiometric kinase assay.
For data set [4], the target named is T1, Serine/threonine-protein kinase PknG. The experiment in a line: Binding affinity to full length Mycobacterium tuberculosis protein kinase G expressed in Escherichia coli BL21 assessed as dissociation constant at 21 degreeC by fluorescence spectroscopy based.
The subject of another data set is THP-1. The experiment in a line: Cytotoxicity against human THP1 cells assessed as reduction in cell viability at 1 to 10 uM measured for 3 to 48 hrs by trypan blue assay. The data set is classed as toxicity, cell-based. The note with it: thp-1, 10 µM, dose lower 1 µM, time lower 3 hrs, dose upper 10 µM, time upper 48 hrs. A digest of the protocol:
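PMA-differentiated THP-1 macrophages were exposed to compound at 1 and 10 μM for 3, 5, 24 and 48 h. Viability was scored by trypan blue exclusion, in triplicate, as percent of untreated control cells.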

We go through nine molecules from ChEMBL document CHEMBL5143719, “Cosolvent Sites-Based Discovery of Mycobacterium Tuberculosis Protein Kinase G Inhibitors” (J Med Chem, 2022).

Calls of active or inactive are those of the source. No cut-off for these calls is given here.

T1 sequence (P9WI73 whole entry): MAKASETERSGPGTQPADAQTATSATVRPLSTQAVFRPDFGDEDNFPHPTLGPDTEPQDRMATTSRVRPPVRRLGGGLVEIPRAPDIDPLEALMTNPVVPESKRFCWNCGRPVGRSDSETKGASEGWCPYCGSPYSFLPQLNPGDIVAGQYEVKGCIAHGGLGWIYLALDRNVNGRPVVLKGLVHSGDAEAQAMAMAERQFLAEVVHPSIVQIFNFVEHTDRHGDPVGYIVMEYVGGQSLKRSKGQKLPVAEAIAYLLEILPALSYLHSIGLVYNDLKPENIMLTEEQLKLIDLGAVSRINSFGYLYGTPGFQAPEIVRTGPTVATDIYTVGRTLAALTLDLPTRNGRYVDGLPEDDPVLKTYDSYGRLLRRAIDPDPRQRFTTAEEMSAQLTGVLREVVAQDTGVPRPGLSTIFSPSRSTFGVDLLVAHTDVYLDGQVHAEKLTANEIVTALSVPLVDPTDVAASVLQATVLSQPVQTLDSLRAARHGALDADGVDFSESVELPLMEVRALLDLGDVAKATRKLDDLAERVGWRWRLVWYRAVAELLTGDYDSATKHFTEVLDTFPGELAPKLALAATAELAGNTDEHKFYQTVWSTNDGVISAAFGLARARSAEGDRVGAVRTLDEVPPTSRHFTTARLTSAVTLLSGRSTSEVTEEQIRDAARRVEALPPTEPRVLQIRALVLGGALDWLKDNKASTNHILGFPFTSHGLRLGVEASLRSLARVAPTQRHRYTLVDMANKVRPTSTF
Sequence of Serine/threonine-protein kinase PknG (Mycobacterium tuberculosis) (P9WI73 whole entry): as above

For `CS(=O)(=O)Nc1ccc(-c2cc(-c3ccccc3)cc(C(N)=O)c2N)cc1`, in data set [1], the inhibition was 50%.

Consider `NC(=O)c1c(NC(=O)C2CC2)sc2c1CCCC2`, for which the outcome in data set [2] was Active. Besides, in data set [3], the IC50 was 900 nM.

With `NC(=O)c1c(N)c(C(=O)c2ccc(Br)cc2)n2ccccc12`, the Kd in data set [4] came to 1300 nM.

Regarding `CCN1CCCC1CNC(=O)Nc1sc2c(c1C(N)=O)CCCC2` (configuration not stated), the result in data set [2] was Active.

Take `NC(=O)c1c(N)c(C(=O)c2ccccc2)n2ccccc12`: in data set [4], the Kd turned out to be 1800 nM.

`NC(=O)c1c(NC(=O)NCC2CCCO2)sc2c1CCCC2` (configuration not stated): the outcome in data set [2] was Active.

For `CC(C)c1ccc(C(=O)c2c(N)c(C(N)=O)c3ccccn23)cc1`, the result in data set [2] was Active. The Activity entry with THP-1 is recorded as “Non-Toxic”.

`CCOc1ccc(C(=O)c2c(N)c(C(N)=O)c3ccccn23)cc1`: the Kd in data set [4] is 13000 nM.

For the molecule `NC(=O)c1c(N)c(C(=O)c2ccc(F)cc2)n2ccccc12`, in data set [2], the outcome was Active. In the data set with THP-1, the Activity entry is “Non-Toxic”.

What is called inhibition is how much of the control response was suppressed. As usually defined, the IC50 is the point on the concentration scale where inhibition reaches its midpoint. By Kd is commonly meant the concentration at which binding is half-saturated.
